Measured values collected from several papers.
Lines come from different studies, so protocols differ.
RPS6KA5: Ribosomal protein S6 kinase alpha-5 (RPS6KA5, Homo sapiens, UniProt O75582)
RPS6KA5 N-terminal kinase domain: Ribosomal protein S6 kinase alpha-5, N-terminal kinase domain (RPS6KA5, Homo sapiens, UniProt O75582)
RPS6KA5 C-terminal kinase domain: Ribosomal protein S6 kinase alpha-5, C-terminal kinase domain (RPS6KA5, Homo sapiens, UniProt O75582)

SMILES | target | test | setting | quantity | value
COc1cc(Nc2cnc(C#N)c(O[C@H](C)CN(C)C)n2)ncc1-c1cnn(C)c1 | RPS6KA5 | enzyme activity, inhibitor, radiometric | 10 µM | remaining activity | 41%
O=C(Nc1cnn(-c2csc(C(=O)NC3COC3)c2)c1)Nc1c(F)cccc1Cl | RPS6KA5 | enzyme activity, inhibitor | 5 µM | remaining activity | 104%
Nc1nc(Nc2ccc(S(N)(=O)=O)cc2)nn1C(=O)c1c(F)cccc1F | RPS6KA5 | cell-free assay | 0.5 µM | remaining signal | 97.2%
O=C(O)[C@@H]1[C@@H](Cn2nnc3ccccc3c2=O)CC[C@H]1C(=O)c1ccc(OCCC2CCOCC2)cc1 | RPS6KA5 N-terminal kinase domain | cell-free assay, competition with immobilised ligand | 1 µM | remaining binding | 100%
CNc1cccc2cc(C(=O)Nc3ccc(C(=O)O)cc3)c(=O)[nH]c12 | RPS6KA5 | enzyme activity, inhibitor | 10 µM | inhibition | -7.3%
Oc1ccc(-c2nc(-c3ccncc3)c(-c3ccc(F)cc3)[nH]2)cc1 | RPS6KA5 | cell-free assay | 0.5 µM | remaining signal | 107%
CC(C)(C)c1nc2c(s1)c1nc(N)ncc1c1ccc(NS(=O)(=O)c3c(F)cccc3F)c(F)c12 | RPS6KA5 | enzyme activity, inhibitor, radiometric | 1 µM | remaining activity | 95%
Cc1c(NC(=O)c2cc(C(N)=O)nc3cc(F)ccc23)c(C(F)(F)F)nn1Cc1ccc(C(C)(C)C)cc1 | RPS6KA5 C-terminal kinase domain | cell-free assay, competition with immobilised ligand | 1 µM | remaining binding | 89%
Nc1ncnc2occ(-c3ccc(NC(=O)Nc4cc(C(F)(F)F)ccc4F)cc3)c12 | RPS6KA5 C-terminal kinase domain | cell-free assay, inhibitor | 20 µM | remaining signal | 23%
C[C@H]1CCN(c2nccc(-c3cnn4ncccc34)n2)C1 | RPS6KA5 C-terminal kinase domain | binding, competition with immobilised ligand | 1 µM | remaining binding | 100%
Cc1ccc(NC(=O)c2ccc(C)c(C(F)(F)F)c2)cc1C#Cc1nn(C2CCC(O)CC2)c2ncnc(N)c12 (stereo not drawn) | RPS6KA5 | cell-free assay | 10 µM | remaining signal | 95%
Nc1c(C(=O)NCc2ccc(C(=O)NCCCC3CCCCC3)cc2)cnn1-c1ccccc1 | RPS6KA5 N-terminal kinase domain | cell-free assay, competition with immobilised ligand | 0.1 µM | remaining binding | 94%
CN1CC(Oc2cnc(C#N)cc2-c2ccn3nc(NC(=O)C4CC4)cc3c2)C1 | RPS6KA5 | enzyme activity, inhibitor | 1 µM | inhibition | -7%
C=CC(=O)Nc1cc(Nc2nccc(Nc3cc(Cl)c(F)cc3C(C)(C)O)n2)c(OC)cc1N1CC[C@@H](N(C)C)C1 | RPS6KA5 | enzyme activity, inhibitor | 1 µM | inhibition | 26%
N[C@@H]1CCN(c2nccc(-c3cnn4ncccc34)n2)C1 | RPS6KA5 N-terminal kinase domain | binding, competition with immobilised ligand | 1 µM | remaining binding | 94%
Cc1cnc(NC2CCOCC2)nc1-n1cnc(C(=O)NC(CN)c2cc(F)cc(Cl)c2)c1 (stereo not drawn) | RPS6KA5 | enzyme activity, inhibitor, radiometric | 1 µM | remaining activity | 74%
CC1CCCN1c1nccc(-c2cnn3ncccc23)n1 (stereo not drawn) | RPS6KA5 N-terminal kinase domain | binding, competition with immobilised ligand | 1 µM | remaining binding | 100%
COc1cc2ncnc(Nc3ccc(Oc4ccccc4)c(C)c3C)c2cc1OC | RPS6KA5 | enzyme activity, inhibitor | 1 µM | inhibition | 2%

SMILES | target | test | setting | quantity | value
CC(=O)N1CCC(c2ccc(C(=O)NC3=NCCN3)cc2C(F)(F)F)CC1 | RPS6KA5 C-terminal kinase domain | cell-free assay, competition with immobilised ligand | 1 µM | remaining binding | 70%
Cc1ccc(C(=O)Nc2ccc(CN3CCN(C)CC3)c(C(F)(F)F)c2)cc1C#Cc1cnc2cccnn12 | RPS6KA5 | enzyme activity, inhibitor | 23.5 nM | remaining activity | 92%
CC(C)(C)C(=O)c1sc(NC2CCCCC2)nc1N | RPS6KA5 | enzyme activity, inhibitor | 10 µM | remaining activity | 102%
O=C1NC(=O)c2cc(Nc3ccc(F)cc3)c(Nc3ccc(F)cc3)cc21 | RPS6KA5 | cell-free assay | 0.5 µM | remaining signal | 93.6%
Cc1ccc(Nc2nccc(N(C)c3ccc4c(C)n(C)nc4c3)n2)cc1S(N)(=O)=O | RPS6KA5 | enzyme activity, inhibitor | 0.3 µM | inhibition | 6%
Cc1ccc(C(=O)NCc2ccsc2)cc1C#Cc1cn(C(C)C)c2ncnc(N)c12 | RPS6KA5 | enzyme activity, inhibitor | 1 µM | activity vs control | 104%
CNCc1ccc(-c2cc(-c3nc(-c4ccc(S(=O)(=O)C(C)C)cc4)cnc3N)on2)cc1 | RPS6KA5 | enzyme activity, inhibitor | 2 µM | inhibition | 0%
O=C(NS(=O)(=O)c1ccc(NCC2CCOCC2)c([N+](=O)[O-])c1)c1ccc(N2CCN(Cc3ccc(C(F)(F)F)cc3-c3ccc(Cl)cc3)CC2)cc1Oc1cnc2[nH]ccc2c1 | RPS6KA5 N-terminal kinase domain | cell-free assay, competition with immobilised ligand | 1 µM | remaining binding | 97%
Nc1nc(Nc2ccccc2)sc1C(=O)c1c(F)cccc1F | RPS6KA5 | enzyme activity, inhibitor | 10 µM | remaining activity | 87%
Cn1c(=O)n(-c2ccc(C(C)(C)C#N)cc2)c2c3cc(-c4cnc5ccccc5c4)ccc3ncc21 | RPS6KA5 | enzyme activity, inhibitor | 10 µM | remaining activity | 102%
NS(=O)(=O)c1cc(NC(=O)Cc2ccccc2)ccc1Oc1cccc(Cl)c1 | RPS6KA5 N-terminal kinase domain | cell-free assay, competition with immobilised ligand | 1 µM | remaining binding | 71%
c1cnn2ncc(-c3ccnc(N4CCC45COC5)n3)c2c1 | RPS6KA5 C-terminal kinase domain | binding, competition with immobilised ligand | 1 µM | remaining binding | 100%
CNC(=O)c1cc(Oc2ccc(NC(=O)Nc3ccc(Cl)c(C(F)(F)F)c3)cc2)ccn1 | RPS6KA5 | enzyme activity, inhibitor | 0.3 µM | inhibition | -5%
O=c1nc(-c2ccccn2)sc2ccccc12 | RPS6KA5 N-terminal kinase domain | binding, competition with immobilised ligand | 1 µM | remaining binding | 94%
COc1cc2c(N3CCN(C(=O)Nc4ccc(OC(C)C)cc4)CC3)ncnc2cc1OCCCN1CCCCC1 | RPS6KA5 | cell-free assay | 0.5 µM | remaining signal | 109%
COc1cc(/C=C/C(=O)CC(=O)/C=C/c2ccc(O)c(OC)c2)ccc1O | RPS6KA5 | enzyme activity, inhibitor | 1 µM | activity vs control | 92%
CCc1ccccc1C(=O)Nc1n[nH]c2c(C)c(F)c(C3C(C#N)=C(C)N(C)C(C)=C3C#N)cc12 | RPS6KA5 C-terminal kinase domain | cell-free assay, competition with immobilised ligand | 1 µM | remaining binding | 90%
CCN(CC)c1ccc(C2=NNC(=O)CC2C)cc1[N+](=O)[O-] (stereo not drawn) | RPS6KA5 | enzyme activity, inhibitor | 10 µM | remaining activity | 83%
